ChEMBL document CHEMBL1121810, “Antihypertensive activity of 6-arylpyrido[2,3-d]pyrimidin-7-amine derivatives” (1981)

Columns and labels:
Assay type in all cases: functional
Details in all cases: route oral
Rattus norvegicus [1] = assay: Effect on heart rate of spontaneously hypertensive rats, 2 hr after peroral administration at 50 mg/kg
In short: (§1)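 Heart rate was derived from the pulsatile arterial pressure signal in conscious catheterized male SHR (22-24 weeks, 250-350 g), with continuous monitoring sampled 3 min per 30 min. Drug was given by gavage as a 4% gum acacia suspension at 2 mL/kg, dose as free base, to groups of 3-4 rats with mean pressure >150 mmHg. Individual 30-min means were compared with pretreatment values.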

Rattus norvegicus [2] = assay: Effect on heart rate of spontaneously hypertensive rats, 24 hr after peroral administration at 50 mg/kg; in short: as §1
Rattus norvegicus [3] = assay: Effect on heart rate of spontaneously hypertensive rats, 10 hr after peroral administration at 50 mg/kg; in short: as §1
Rattus norvegicus [4] = assay: Effect on heart rate of spontaneously hypertensive rats, 18 hr after peroral administration of 50 mg/kg of compound; in short: as §1
Rattus norvegicus [5] = assay: Effect on heart rate of spontaneously hypertensive rats, 2 hr after peroral administration of 10 mg/kg of compound; in short: as §1
Rattus norvegicus [6] = assay: Effect on heart rate of spontaneously hypertensive rats, 10 hr after peroral administration of 10 mg/kg of compound; in short: as §1
Rattus norvegicus [7] = assay: Maximum percent decrease in heart rate of spontaneously hypertensive rats, 5 hours after peroral administration of 50 mg/kg of compound
In short: (§2)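 Conscious male SHR (Kyoto-Wistar origin, 22-24 weeks, 250-350 g; mean BP >150 mmHg, pulse pressure >25 mmHg) with indwelling catheters, ~0.8 mL heparinized saline/day. Dosed by gavage as a 4% gum acacia suspension, 2 mL/kg, free-base doses, 3-4 rats per group. Heart rate was derived from the pulsatile pressure signal, sampled 3 min every 30 min, and 30-min means were compared with pretreatment values.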

Rattus norvegicus [8] = assay: Effect on heart rate of spontaneously hypertensive rats, 24 hr after peroral administration of 10 mg/kg of compound; in short: as §1
Rattus norvegicus [9] = assay: Maximum percent decrease in heart rate of spontaneously hypertensive rats, 2 hours after peroral administration of 50 mg/kg of compound; in short: as §1
Rattus norvegicus [10] = assay: Maximum percent decrease in heart rate of spontaneously hypertensive rats, 3 hours after peroral administration of 50 mg/kg of compound; in short: as §1
Rattus norvegicus [11] = assay: Effect on heart rate of spontaneously hypertensive rats, 24 hr after peroral administration of 3 mg/kg of compound; in short: as §1
Rattus norvegicus [12] = assay: Effect on heart rate of spontaneously hypertensive rats, 2 hr after peroral administration of 3 mg/kg of compound; in short: as §1
Rattus norvegicus [13] = assay: Maximum percent decrease in heart rate of spontaneously hypertensive rats, 6 hours after peroral administration of 50 mg/kg of compound; in short: as §2
Rattus norvegicus [14] = assay: Maximum percent decrease in heart rate of spontaneously hypertensive rats, 8 hours after peroral administration of 50 mg/kg of compound; in short: as §2
Rattus norvegicus [15] = assay: Blood pressure rating in spontaneously hypertensive rats, 24 hr after peroral administration of 50 mg/kg of compound
In short: (§3)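 Conscious male SHR (Kyoto-Wistar origin, 22-24 weeks, 250-350 g) with indwelling catheters, given about 160 units heparin/day in saline. Only rats with mean blood pressure >150 mmHg and pulse pressure >25 mmHg were used, in groups of 3-4. Dosing was oral gavage at 2 mL/kg in 4% gum acacia suspension, as free base. Pressure was sampled 3 min of every 30 min, and 30-min means were compared with pretreatment values.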

Rattus norvegicus [16] = assay: Blood pressure rating in spontaneously hypertensive rats, 10 hr after peroral administration of 50 mg/kg of compound; in short: as §3
Rattus norvegicus [17] = assay: Blood pressure rating in spontaneously hypertensive rats, 2 hr after peroral administration of 50 mg/kg of compound; in short: as §3
Rattus norvegicus [18] = assay: Maximum percent decrease in heart rate of spontaneously hypertensive rats, 10 hours after peroral administration of 50 mg/kg of compound; in short: as §1
Rattus norvegicus [19] = assay: Max effect on heart rate of spontaneously hypertensive rats, 3-5 hr after peroral administration of 10 mg/kg of compound; in short: as §1
Rattus norvegicus [20] = assay: Maximum effect on heart rate of spontaneously hypertensive rats, 3-5 hr after peroral administration of 10 mg/kg of compound; in short: as §1
Rattus norvegicus [21] = assay: Maximum effect on heart rate of spontaneously hypertensive rats, 18 hours after peroral administration of 10 mg/kg of compound; in short: as §1
Rattus norvegicus [22] = assay: Maximum percent decrease in heart rate of spontaneously hypertensive rats, 4 hr after peroral administration of 50 mg/kg of compound; in short: as §1
Rattus norvegicus [23] = assay: Effect on heart rate of spontaneously hypertensive rats,18hours after peroral administration of 50 mg/kg of compound; in short: as §1
Rattus norvegicus [24] = assay: Maximum percent decrease in heart rate of spontaneously hypertensive rats, 28 hours after peroral administration of 50 mg/kg of compound; in short: as §1
Rattus norvegicus [25] = assay: Maximum percent decrease in heart rate of spontaneously hypertensive rats, 10 hr after peroral administration of 50 mg/kg of compound; in short: as §1

Compound	Activity rating (Rattus norvegicus [1])	Activity rating (Rattus norvegicus [2])	Activity rating (Rattus norvegicus [3])	other results
Nc1nc2nc(C(F)(F)F)ncc2cc1-c1c(Cl)cccc1Cl	0	0	0	–
Cc1ncc2cc(-c3ccccc3)c(N)nc2n1	0	0	0	–
Cc1ncc2cc(-c3ccc(Cl)cc3)c(N)nc2n1	0	0	0	–
Cc1ncc2cc(-c3ccccc3C(F)(F)F)c(N)nc2n1	0	0	0	–
Cc1ncc2cc(-c3c(C)cccc3Cl)c(N)nc2n1	1	–	2	Activity rating (Rattus norvegicus [4]): 2; Activity rating (Rattus norvegicus [5]): 2; Activity rating (Rattus norvegicus [6]): 2; Decrease (Rattus norvegicus [7]): 30%
Cc1ncc2cc(-c3cccnc3)c(N)nc2n1	0	0	0	–
Cc1ncc2cc(-c3ccccc3F)c(N)nc2n1	0	0	0	–
Cc1ccccc1-c1cc2cncnc2nc1N	1	0	1	Activity rating (Rattus norvegicus [8]): 0; Activity rating (Rattus norvegicus [5]): 0; Activity rating (Rattus norvegicus [6]): 0; Decrease (Rattus norvegicus [9]): 18%
Cc1ncc2cc(-c3cccc(C)c3C)c(N)nc2n1	0	0	0	–
Cc1cccc(C)c1-c1cc2cncnc2nc1N	1	–	0	Decrease (Rattus norvegicus [10]): 12%
Cc1ncc2cc(-c3ccccc3I)c(N)nc2n1	0	0	0	–
Clc1cccc(Cl)c1NC1=NCCN1 [CLONIDINE]	–	–	–	Activity rating (Rattus norvegicus [11]): 2; Activity rating (Rattus norvegicus [12]): 0
Cc1ncc2cc(-c3c(C)cccc3C)c(N)nc2n1	0	0	0	–
CCc1ncc2cc(-c3c(Cl)cccc3Cl)c(N)nc2n1	0	0	1	Decrease (Rattus norvegicus [13]): 15%
Nc1nc2ncncc2cc1-c1ccccc1I	0	1	0	Decrease (Rattus norvegicus [14]): 11%
Cc1ncc2cc(-c3ccc(Cl)cc3Cl)c(N)nc2n1	0	1	1	Decrease (Rattus norvegicus [14]): 13%
CCc1ccccc1-c1cc2cncnc2nc1N	3	0	0	Decrease (Rattus norvegicus [9]): 33%
Nc1nc2nc(C3CC3)ncc2cc1-c1ccccc1Br	–	–	–	Activity rating (Rattus norvegicus [15]): 0; Activity rating (Rattus norvegicus [16]): 0; Activity rating (Rattus norvegicus [17]): 0
Cc1ncc2cc(-c3cccc(Cl)c3Cl)c(N)nc2n1	0	0	0	–
Nc1nc2nc(C3CC3)ncc2cc1-c1c(Cl)cccc1Cl	–	–	–	Activity rating (Rattus norvegicus [15]): 0; Activity rating (Rattus norvegicus [16]): 0; Activity rating (Rattus norvegicus [17]): 0
Cc1cccc(-c2cc3cncnc3nc2N)c1C	0	0	0	–
Nc1nc2ncncc2cc1-c1ccccc1C(F)(F)F	0	0	0	–
Cc1cccc(Cl)c1-c1cc2cncnc2nc1N	1	–	2	Activity rating (Rattus norvegicus [4]): 1; Decrease (Rattus norvegicus [18]): 21%
Cc1ncc2cc(-c3ccc([N+](=O)[O-])cc3)c(N)nc2n1	–	–	–	Activity rating (Rattus norvegicus [15]): 0; Activity rating (Rattus norvegicus [16]): 0; Activity rating (Rattus norvegicus [17]): 0

Compound	Activity rating (Rattus norvegicus [1])	Activity rating (Rattus norvegicus [2])	Activity rating (Rattus norvegicus [3])	other results
Nc1nc2ncncc2cc1-c1ccccc1Br	0	–	1	Activity rating (Rattus norvegicus [4]): 1; Activity rating (Rattus norvegicus [19]): 0; Decrease (Rattus norvegicus [7]): 16%
Cc1ncc2cc(-c3cccc(Br)c3C)c(N)nc2n1	0	0	0	–
Nc1nc2ncncc2cc1-c1ccccc1	0	0	0	–
Nc1nc2nc(/C=C/c3ccccc3)ncc2cc1-c1c(Cl)cccc1Cl	–	–	–	Activity rating (Rattus norvegicus [15]): 0; Decrease (Rattus norvegicus [13]): 13%; Activity rating (Rattus norvegicus [16]): 1; Activity rating (Rattus norvegicus [17]): 0
Cc1ncc2cc(-c3c(Cl)cccc3Br)c(N)nc2n1	2	2	2	Activity rating (Rattus norvegicus [20]): 1; Activity rating (Rattus norvegicus [21]): 0; Decrease (Rattus norvegicus [7]): 26%
Cc1ncc2cc(-c3ccco3)c(N)nc2n1	–	–	–	Activity rating (Rattus norvegicus [15]): 0; Activity rating (Rattus norvegicus [16]): 0; Activity rating (Rattus norvegicus [17]): 0
Cc1ccccc1-c1cc2cnc(C3CC3)nc2nc1N	–	–	–	Activity rating (Rattus norvegicus [15]): 0; Activity rating (Rattus norvegicus [16]): 0; Activity rating (Rattus norvegicus [17]): 0
Cc1nc(C)c2cc(-c3ccccc3C)c(N)nc2n1	0	0	0	Decrease (Rattus norvegicus [14]): 11%
Cc1ncc2cc(-c3c(C)cccc3Br)c(N)nc2n1	0	0	1	Decrease (Rattus norvegicus [7]): 18%
Cc1nc(N)c2cc(-c3c(Cl)cccc3Cl)c(N)nc2n1	0	0	0	–
Cc1ncc2cc(-c3ccccc3Br)c(N)nc2n1	1	0	1	Decrease (Rattus norvegicus [22]): 19%; Activity rating (Rattus norvegicus [19]): 0
Nc1nc2ncncc2cc1-c1c(Cl)cccc1Br	1	–	2	Activity rating (Rattus norvegicus [23]): 1; Activity rating (Rattus norvegicus [8]): 1; Activity rating (Rattus norvegicus [5]): 1; Activity rating (Rattus norvegicus [6]): 1; Decrease (Rattus norvegicus [24]): 28%
CCc1ncc2cc(-c3ccccc3Cl)c(N)nc2n1	0	0	0	–
COCc1ncc2cc(-c3c(Cl)cccc3Cl)c(N)nc2n1	–	–	–	Activity rating (Rattus norvegicus [15]): 1; Decrease (Rattus norvegicus [10]): 14%; Activity rating (Rattus norvegicus [16]): 1; Activity rating (Rattus norvegicus [17]): 1
Cc1cc(C)c(-c2cc3cnc(C)nc3nc2N)c(C)c1	1	0	0	Decrease (Rattus norvegicus [9]): 18%
Cc1nc(C)c2cc(-c3c(Cl)cccc3Cl)c(N)nc2n1	2	–	3	Decrease (Rattus norvegicus [13]): 32%; Activity rating (Rattus norvegicus [4]): 2
CCc1ccccc1-c1cc2cnc(C)nc2nc1N	0	0	0	–
CCc1ncc2cc(-c3ccccc3C)c(N)nc2n1	0	0	0	–
CCOc1nc(C)nc2nc(N)c(-c3c(Cl)cccc3Cl)cc12	–	–	–	Activity rating (Rattus norvegicus [15]): 0; Activity rating (Rattus norvegicus [16]): 0; Activity rating (Rattus norvegicus [17]): 0
Nc1nc2ncncc2cc1-c1cccnc1	0	0	0	–
Cc1ncc2cc(-c3ccc(Cl)c(Cl)c3)c(N)nc2n1	0	–	0	–
Nc1nc2nc(CO)ncc2cc1-c1c(Cl)cccc1Cl	0	1	1	Decrease (Rattus norvegicus [25]): 17%
Cc1ncnc2nc(N)c(-c3c(Cl)cccc3Cl)cc12	2	–	2	Decrease (Rattus norvegicus [13]): 26%; Activity rating (Rattus norvegicus [8]): 0; Activity rating (Rattus norvegicus [5]): 0; Activity rating (Rattus norvegicus [6]): 0
